# According to ChEMBL document CHEMBL1135984, “Mechanism-based design of parasite-targeted artemisinin derivatives: synthesis and antimalarial activity of new diamine containing analogues” (J Med Chem, 2002):
# Species on record: Mus musculus
# Assay: 90% effective dose against Plasmodium yoelii in mice (Mus musculus)
# Format: functional
row,Structure (SMILES),ED90 [mg/kg]
1,C[C@H]1[C@H](OC(=O)CCC(=O)[O-])O[C@@H]2O[C@@]3(C)CC[C@H]4[C@H](C)CC[C@@H]1[C@@]24OO3.[Na+] [SODIUM ARESUNATE],100
2,"C[C@H]1[C@@H](CCN2CCN(c3ccc(F)cc3)CC2)O[C@@H]2OC3(C)CCC4[C@H](C)CC[C@@H]1[C@]42OO3 (single isomer, unassigned)",10
3,"C[C@H]1[C@@H](CCN2CCN(Cc3ccccc3)CC2)O[C@@H]2OC3(C)CCC4[C@H](C)CC[C@@H]1[C@]42OO3 (single isomer, unassigned)",> 10
4,"C[C@H]1[C@@H](CCN2CCN(c3cccc(C(F)(F)F)c3)CC2)O[C@@H]2OC3(C)CCC4[C@H](C)CC[C@@H]1[C@]42OO3 (single isomer, unassigned)",< 10
5,"C[C@H]1[C@@H](CCN2CCN(c3ccccc3)CC2)O[C@@H]2OC3(C)CCC4[C@H](C)CC[C@@H]1[C@]42OO3 (single isomer, unassigned)",> 10
6,"C[C@H]1[C@@H](CCN2CCN(c3ccc([N+](=O)[O-])cc3)CC2)O[C@@H]2OC3(C)CCC4[C@H](C)CC[C@@H]1[C@]42OO3 (single isomer, unassigned)",> 10

# Species on record: Mus musculus
# Assay: 50% effective dose against Plasmodium yoelii in mice (Mus musculus)
# Format: functional
row,Structure (SMILES),ED50 [mg/kg]
1,C[C@H]1[C@H](OC(=O)CCC(=O)[O-])O[C@@H]2O[C@@]3(C)CC[C@H]4[C@H](C)CC[C@@H]1[C@@]24OO3.[Na+] [SODIUM ARESUNATE],1.6
2,"C[C@H]1[C@@H](CCN2CCN(c3ccc(F)cc3)CC2)O[C@@H]2OC3(C)CCC4[C@H](C)CC[C@@H]1[C@]42OO3 (single isomer, unassigned)",< 10
3,"C[C@H]1[C@@H](CCN2CCN(Cc3ccccc3)CC2)O[C@@H]2OC3(C)CCC4[C@H](C)CC[C@@H]1[C@]42OO3 (single isomer, unassigned)",< 10
4,"C[C@H]1[C@@H](CCN2CCN(c3cccc(C(F)(F)F)c3)CC2)O[C@@H]2OC3(C)CCC4[C@H](C)CC[C@@H]1[C@]42OO3 (single isomer, unassigned)",< 10
5,"C[C@H]1[C@@H](CCN2CCN(c3ccccc3)CC2)O[C@@H]2OC3(C)CCC4[C@H](C)CC[C@@H]1[C@]42OO3 (single isomer, unassigned)",< 10
6,"C[C@H]1[C@@H](CCN2CCN(c3ccc([N+](=O)[O-])cc3)CC2)O[C@@H]2OC3(C)CCC4[C@H](C)CC[C@@H]1[C@]42OO3 (single isomer, unassigned)",< 10

# Tested on: Mus musculus
# Assay: 50% effective dose for antimalarial activity (in vivo) against Plasmodium berghei
# Format: functional
# Procedure, shortened: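 Male Swiss albino mice, 18-22 g, infected ip with 10^7 P. berghei NS parasitized erythrocytes. Dosed ip or orally once daily for 4 days from the day of infection, in methanol/PBS/DMSO (2:5:3 v/v). Parasitemia read the day after the last dose. ED50 (50% suppression versus vehicle controls) taken from a plot of log dose against parasitemia.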
row,Structure (SMILES),ED50 [mg/kg]
1,"C[C@H]1[C@@H](CCN2CCN(c3cccc(C(F)(F)F)c3)CC2)O[C@@H]2OC3(C)CCC4[C@H](C)CC[C@@H]1[C@]42OO3 (single isomer, unassigned)",3.12

# Tested on: Plasmodium falciparum
# Assay: In vitro inhibitory concentration against chloroquine-sensitive Plasmodium falciparum HB3
# Format: functional, organism-based
# Procedure, shortened: (§1)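 48 h growth assay in human erythrocytes (2% parasitemia, 0.5% haematocrit) in RPMI 1640 with 25 mM HEPES, 32 mM NaHCO3 and 10% human serum, under 3% O2/4% CO2/93% N2 at 37 °C. DMSO stocks diluted in medium; triplicates. 0.5 μCi [3H]-hypoxanthine added at 24 h, uptake counted 24 h later. IC50 by probit interpolation of log dose–response versus drug-free controls.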
row,Structure (SMILES),IC50 [nM]
1,"C[C@H]1[C@@H](OCc2ccc(CN3CCN(c4ccc(F)cc4)CC3)cc2)O[C@@H]2OC3(C)CCC4[C@H](C)CC[C@@H]1[C@]42OO3 (single isomer, unassigned)",2.3
2,"C[C@H]1[C@@H](OCc2cccc(CN3CCN(c4ccc([N+](=O)[O-])cc4)CC3)c2)O[C@@H]2OC3(C)CCC4[C@H](C)CC[C@@H]1[C@]42OO3 (single isomer, unassigned)",4.3
3,"C[C@H]1[C@@H](OCc2ccc(CN3CCN(c4ccc(C(F)(F)F)cc4)CC3)cc2)O[C@@H]2OC3(C)CCC4[C@H](C)CC[C@@H]1[C@]42OO3 (single isomer, unassigned)",8.1
4,"C[C@H]1[C@@H](OCc2cccc(CN3CCN(c4ccccc4)CC3)c2)O[C@@H]2OC3(C)CCC4[C@H](C)CC[C@@H]1[C@]42OO3 (single isomer, unassigned)",3.4
5,CO[C@H]1O[C@@H]2O[C@@]3(C)CC[C@H]4[C@H](C)CC[C@@H]([C@H]1C)[C@@]24OO3 [ARTEMETHER],9.2
6,"C[C@H]1[C@@H](OCc2cccc(CN3CCN(c4ccc(F)cc4)CC3)c2)O[C@@H]2OC3(C)CCC4[C@H](C)CC[C@@H]1[C@]42OO3 (single isomer, unassigned)",12.6
7,C[C@H]1[C@@H](OCc2ccc(CN3CCN(Cc4ccccc4)CC3)cc2)O[C@@H]2O[C@]3(C)CC[C@H]4[C@H](C)CC[C@@H]1[C@@]24OO3,1.8

# Tested on: Plasmodium falciparum
# Assay: (§2) In vitro inhibitory concentration against chloroquine-resistant Plasmodium falciparum K1
# Format: functional, organism-based
# Procedure, shortened: as §1
row,Structure (SMILES),IC50 [nM]
1,"C[C@H]1[C@@H](OCc2ccc(CN3CCN(c4ccc(F)cc4)CC3)cc2)O[C@@H]2OC3(C)CCC4[C@H](C)CC[C@@H]1[C@]42OO3 (single isomer, unassigned)",6.3
2,"C[C@H]1[C@@H](CCN2CCCCC2)O[C@@H]2OC3(C)CCC4[C@H](C)CC[C@@H]1[C@]42OO3 (single isomer, unassigned)",4.83
3,CCCN(CCC)CC[C@H]1O[C@@H]2O[C@]3(C)CC[C@H]4[C@H](C)CC[C@@H]([C@H]1C)[C@@]24OO3,7.51
4,"C[C@H]1[C@@H](CCN2CCN(c3ccc(F)cc3)CC2)O[C@@H]2OC3(C)CCC4[C@H](C)CC[C@@H]1[C@]42OO3 (single isomer, unassigned)",5.96
5,"C[C@H]1[C@@H](OCc2cccc(CN3CCN(c4ccc([N+](=O)[O-])cc4)CC3)c2)O[C@@H]2OC3(C)CCC4[C@H](C)CC[C@@H]1[C@]42OO3 (single isomer, unassigned)",4.3
6,"C[C@H]1[C@@H](OCc2ccc(CN3CCN(c4ccc([N+](=O)[O-])cc4)CC3)cc2)O[C@@H]2OC3(C)CCC4[C@H](C)CC[C@@H]1[C@]42OO3 (single isomer, unassigned)",138
7,"C[C@H]1[C@@H](OCc2cccc(CN3CCN(c4ccc(Cl)cc4)CC3)c2)O[C@@H]2OC3(C)CCC4[C@H](C)CC[C@@H]1[C@]42OO3 (single isomer, unassigned)",13.3
8,C[C@@H]1CC[C@H]2[C@@H](C)C(=O)O[C@@H]3O[C@@]4(C)CC[C@@H]1[C@]32OO4 [ARTEMISININ],12.5
9,"C[C@H]1[C@@H](CCN2CCN(Cc3ccccc3)CC2)O[C@@H]2OC3(C)CCC4[C@H](C)CC[C@@H]1[C@]42OO3 (single isomer, unassigned)",4.22
10,"C[C@H]1[C@@H](OCc2ccc(CN3CCN(c4ccc(C(F)(F)F)cc4)CC3)cc2)O[C@@H]2OC3(C)CCC4[C@H](C)CC[C@@H]1[C@]42OO3 (single isomer, unassigned)",12.5
11,"C[C@H]1[C@@H](OCc2cccc(CN3CCN(c4ccccc4)CC3)c2)O[C@@H]2OC3(C)CCC4[C@H](C)CC[C@@H]1[C@]42OO3 (single isomer, unassigned)",6.6
12,"C[C@H]1[C@@H](CCN2CCN(c3cccc(C(F)(F)F)c3)CC2)O[C@@H]2OC3(C)CCC4[C@H](C)CC[C@@H]1[C@]42OO3 (single isomer, unassigned)",6.19
13,"C[C@H]1[C@@H](OCc2cccc(CN3CCN(c4cccc(C(F)(F)F)c4)CC3)c2)O[C@@H]2OC3(C)CCC4[C@H](C)CC[C@@H]1[C@]42OO3 (single isomer, unassigned)",22.5
14,"C[C@H]1[C@@H](CCN2CCN(c3ccccc3)CC2)O[C@@H]2OC3(C)CCC4[C@H](C)CC[C@@H]1[C@]42OO3 (single isomer, unassigned)",3.15
15,CO[C@H]1O[C@@H]2O[C@@]3(C)CC[C@H]4[C@H](C)CC[C@@H]([C@H]1C)[C@@]24OO3 [ARTEMETHER],6.5
16,"C[C@H]1[C@@H](OCc2cccc(CN3CCN(c4ccc(F)cc4)CC3)c2)O[C@@H]2OC3(C)CCC4[C@H](C)CC[C@@H]1[C@]42OO3 (single isomer, unassigned)",12.6
17,C[C@H]1[C@@H](CCN2CCN(c3ccc(Cl)cc3)CC2)O[C@@H]2O[C@]3(C)CC[C@H]4[C@H](C)CC[C@@H]1[C@@]24OO3,8.16
18,"C[C@H]1[C@@H](OCc2ccc(CN3CCN(c4ccccc4)CC3)cc2)O[C@@H]2OC3(C)CCC4[C@H](C)CC[C@@H]1[C@]42OO3 (single isomer, unassigned)",8.2
19,"C[C@H]1[C@@H](CCN2CCOCC2)O[C@@H]2OC3(C)CCC4[C@H](C)CC[C@@H]1[C@]42OO3 (single isomer, unassigned)",4.22
20,C[C@H]1[C@@H](OCc2ccc(CN3CCN(Cc4ccccc4)CC3)cc2)O[C@@H]2O[C@]3(C)CC[C@H]4[C@H](C)CC[C@@H]1[C@@]24OO3,3.8
21,"C[C@H]1[C@@H](CCN2CCN(c3ccc([N+](=O)[O-])cc3)CC2)O[C@@H]2OC3(C)CCC4[C@H](C)CC[C@@H]1[C@]42OO3 (single isomer, unassigned)",4.29

# Tested on: Plasmodium falciparum
# Assay: as §2
# Format: functional, organism-based
# Procedure, shortened: as §1
row,Structure (SMILES),IC50 [nM]
1,CO[C@H]1O[C@@H]2O[C@@]3(C)CC[C@H]4[C@H](C)CC[C@@H]([C@H]1C)[C@@]24OO3 [ARTEMETHER],7.94
